These results are taken from PMC2947842 (Bioorganic & medicinal chemistry, 2010).

The test has as its system B16/F1 melanoma cells. The test can be described thus: Clonogenic cytotoxicity. It is filed as cell-based, murine. The note with it: 0.1 μM peptide, 3 h incubation at 37 °C, colonies after 6 days. The procedure, abridged:
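B16/F1 cells seeded at 200 cells/well and exposed for 3 h at 37 °C in culture medium to 0.1 μM test peptide, comparator peptides, or medium alone. Washed twice with PBS and regrown in medium for 6 days. Fixed in methanol:glacial acetic acid (3:1), hematoxylin-stained, and scored by microscope; colonies over 50 cells counted as survivors. Survival normalized to untreated (100%). Unpaired Student t-test, p<0.05.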

Positions of bridges follow the written chain, without caps; N, C: chain ends. Non-standard residues stand in square brackets, D forms with d. Residues, ends and D or L forms follow the SMILES beside them.

Regarding `CC(C)[C@H](NC(=O)[C@@H]1CCCN1C(=O)[C@H](CCCNC(=N)N)NC(=O)[C@H](CS)NC(=O)[C@H](Cc1c[nH]c2ccccc12)NC(=O)[C@H](CCCNC(=N)N)NC(=O)[C@@H](Cc1ccccc1)NC(=O)[C@H](Cc1c[nH]cn1)NC(=O)[C@H](CCC(=O)O)NC(=O)[C@H](CS)NC(=O)[C@H](CS)NC(=O)[C@H](CCCNC(=N)N)NC(=O)[C@@H]1CC(=O)N[C@@H](CCCNC(=N)N)C(=O)NCC(=O)N[C@@H](CC(=O)O)C(=O)N[C@H](Cc2ccc(O)cc2)C(=O)N1)C(N)=O` [RGD-Arg-(Arg^11)CCMSH] (RGD[dY]DRCCEH[dF]RWCRPV-NH2; lactam N-5; C-terminus assumed), the “Decrease in clonogenic survival in comparison with the untreated group” value is given as 62%. To “[Cys^3,4,10, D-Phe^7, Arg^11]α-MSH3-13 [(Arg^11)CCMSH]” belongs 11%.
